# Source: PubChem BioAssay (Sanford-Burnham Center for Chemical Genomics)
# These entries were drawn from the full list.
# HKDC1 act – increases human hexokinase HKDC1 activity | AID 493187 | recombinant HKDC1, G6PDH/diaphorase resazurin fluorescence; active compounds read low | Q2TB90 | activity change, negative = activation, % at 20 µM | actives 0.056% (n = 340,000);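 active means activation of 40% or more at 20 µM, a change of -40% or lower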
# Target sequence (Q2TB90 whole entry, looked up): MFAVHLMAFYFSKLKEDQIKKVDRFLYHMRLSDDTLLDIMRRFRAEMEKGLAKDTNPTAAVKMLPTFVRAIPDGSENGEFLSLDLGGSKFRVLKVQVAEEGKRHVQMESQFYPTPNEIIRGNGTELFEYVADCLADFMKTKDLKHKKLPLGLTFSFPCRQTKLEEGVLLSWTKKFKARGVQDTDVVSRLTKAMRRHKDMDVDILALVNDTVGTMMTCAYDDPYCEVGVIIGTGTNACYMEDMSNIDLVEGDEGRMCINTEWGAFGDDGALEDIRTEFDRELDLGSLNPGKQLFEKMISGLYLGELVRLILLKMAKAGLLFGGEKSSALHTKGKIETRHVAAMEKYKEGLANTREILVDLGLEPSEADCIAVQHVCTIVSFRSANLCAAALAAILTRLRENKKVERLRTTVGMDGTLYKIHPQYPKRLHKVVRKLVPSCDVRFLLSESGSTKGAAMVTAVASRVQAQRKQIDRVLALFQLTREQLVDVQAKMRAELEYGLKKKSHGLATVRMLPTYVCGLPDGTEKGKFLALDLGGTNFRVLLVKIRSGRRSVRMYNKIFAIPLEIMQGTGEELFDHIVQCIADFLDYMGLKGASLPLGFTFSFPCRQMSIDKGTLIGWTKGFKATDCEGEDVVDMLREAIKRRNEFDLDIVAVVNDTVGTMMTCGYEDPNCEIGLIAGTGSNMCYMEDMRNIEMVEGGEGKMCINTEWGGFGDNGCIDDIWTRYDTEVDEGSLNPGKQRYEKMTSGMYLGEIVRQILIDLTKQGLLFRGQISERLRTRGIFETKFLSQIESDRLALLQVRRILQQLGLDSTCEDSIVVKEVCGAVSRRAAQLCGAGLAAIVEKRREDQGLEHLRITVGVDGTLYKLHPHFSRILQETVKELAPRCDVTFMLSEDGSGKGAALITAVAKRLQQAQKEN
#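 System: in-house human HKDC1 enzyme, G6PDH and diaphorase coupling enzymes; Quantity: 5 µg/mL HKDC1 final; Buffer or medium: Tris/MgCl2 buffer, pH 8.0; Dosing: single compound dose of 20 µM, 1% DMSO final; Times: 90 min reaction at room temperature, dark; Detection: coupled resazurin-to-resorufin fluorescence, Ex 525/Em 613 nm.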
# Numbers without * were called inactive.
SMILES,HKDC1 act
O=C1C=CC(=O)C=C1,48.3
COC(=O)C1=C(C(=O)OC)SC2(S1)C(C(=O)OC)=C(C(=O)OC)Sc1c2ssc1=O,-108.7*
N#CC1=C(N)Oc2c(c(=O)sc3ccccc23)C1c1ccncc1 (stereo unspecified),-57.7*
O=C1CC=C2C3CC4N(CCC45c4cc(O)c(O)cc4N1C25)CC3=CCBr (stereo unspecified),44.6
O=C(O)CC1OCC=C2CN3CCC45C6=CC(=O)C(=O)C([N+](=O)[O-])=C6NC4C1C2CC35 (stereo unspecified),42.5
Cn1c(=O)c2c(nc(N/N=C/c3c(O)n(C4CCCCC4)c(=S)[nH]c3=O)n2C)n(C)c1=O,-46.3*
Cc1cc(/C=C2\C(=O)NC(=O)N(c3ccc(Cl)cc3)C2=O)c(C)n1-c1sc2c(c1C#N)CCCC2,68.9
COc1ccc(/C=C2\C(=O)NC(=S)N(C)C2=O)cc1C,36.4
N#CC(C#N)=Cc1ccc(C=C(C#N)C#N)cc1,37.6
CCn1nc(-c2ccccc2)nc2c(=O)n(C)c(=O)nc1-2,-83.0*
COC(=O)C1CN(C#N)N(c2ccc(Cl)cc2)C12c1ccccc1-c1ccccc12 (stereo unspecified),87.2
NC(=O)c1ccc(N=Cc2c(O)n(Cc3ccco3)c(=O)[nH]c2=O)cc1,36.2
Cc1ccc2c(C)c3ccc4ccccc4c3c[n+]2c1,-52.8*
O=C1NC(=S)N(c2ccc(F)cc2)C(=O)/C1=C\c1ccoc1,50.9
O=c1c2ccccc2[se]n1-c1ccccc1,-115.9*
O=c1[nH]c(O)c(/C=C2/C=CC(c3cc(Cl)ccc3Cl)=N2)c(=O)[nH]1,40.4
CCOC(=O)c1c(-n2c(C)cc(/C=C3\C(=O)NC(=O)N(C)C3=O)c2C)sc2c1CCCC2,51.2
CC[C@H](C)/C=C(C)/C=C/C1=CC2=C(Cl)C(=O)[C@@](C)(OC(C)=O)C(=O)C2=CO1,62.8
COc1ccc(OC)c(N2C(=O)/C(=C/c3ccco3)C(=O)NC2=S)c1,82.3
